{"data": "Measurements collected from several papers", "target": "Mitogen-activated protein kinase 7 (MAPK7, Homo sapiens, UniProt Q13164)"}
{"SMILES": "CNC(=O)[C@@H]1CC[C@@H](n2c(-c3ccc4cnccc4c3)nc3ccc(C(=O)NCc4cccc(C(N)=O)c4)cc32)C1", "assay": "binding, competition with immobilised ligand", "conditions": "1 µM", "remaining binding": "100%"}
{"SMILES": "FC(F)(F)Oc1cccc(-c2cnc3ccc(-c4ccncc4)nn23)c1", "assay": "cell-free assay, competition with immobilised ligand", "conditions": "5 µM", "remaining binding": "99%"}
{"SMILES": "O=C(Nc1cnc(Oc2ccc(F)cc2)nc1)N1CCc2ncccc2[C@@H]1c1ccc(F)cc1", "assay": "cell-free assay, competition with immobilised ligand", "conditions": "1 µM", "remaining binding": "96%"}
{"SMILES": "COc1cc(C(=O)N2CCC(N3CCN(C)CC3)CC2)ccc1Nc1ncc2c(n1)N(C)c1ccccc1C(=O)N2C", "assay": "binding, competition with immobilised ligand", "conditions": "10 µM", "remaining binding": "0.05%"}
{"SMILES": "CN(CCCC(F)(F)F)c1nccc(-c2cnn3ncccc23)n1", "assay": "binding", "conditions": "1 µM", "remaining binding": "100%"}
{"SMILES": "c1cncc(-c2cccc(Nc3nccc(NC4CCCCC4)n3)c2)c1", "assay": "binding, competition with immobilised ligand", "conditions": "10 µM", "remaining binding": "92%"}
{"SMILES": "CN(C)c1nccc(-c2cnc3ncccn23)n1", "assay": "binding", "conditions": "1 µM", "remaining binding": "92%"}
{"SMILES": "COc1ccc2c(O[C@@H]3C[C@H]4C(=O)N[C@]5(C(=O)O)CC5/C=C\\CCCCC[C@H](NC(=O)OC5CCCC5)C(=O)N4C3)cc(-c3csc(NC(=O)C(C)C)n3)nc2c1C (stereo partly shown)", "assay": "cell-free assay, competition with immobilised ligand", "conditions": "1 µM", "remaining binding": "100%"}
{"SMILES": "O=C(c1ccc(Nc2ncc(Cl)c(-c3ccc(Cl)s3)n2)cc1)N1CCC(N2CCCC2)CC1", "assay": "binding, competition with immobilised ligand", "conditions": "1 µM", "remaining binding": "7.1%"}
{"SMILES": "c1cnn2ncc(-c3ccnc(N4CCC45COC5)n3)c2c1", "assay": "binding", "conditions": "1 µM", "remaining binding": "87%"}
{"SMILES": "O=C(NS(=O)(=O)c1ccc(NCC2CCOCC2)c([N+](=O)[O-])c1)c1ccc(N2CCN(Cc3ccc(C(F)(F)F)cc3-c3ccc(Cl)cc3)CC2)cc1Oc1cnc2[nH]ccc2c1", "assay": "cell-free assay, competition with immobilised ligand", "conditions": "1 µM", "remaining binding": "100%"}
{"SMILES": "O=C(NCC1CCOCC1)c1n[nH]cc1NC(=O)c1c(F)cccc1F", "assay": "binding, competition with immobilised ligand", "conditions": "1 µM", "remaining binding": "90%"}
{"SMILES": "C[C@@H]1CCN(c2nccc(-c3cnn4ncccc34)n2)C1", "assay": "binding", "conditions": "1 µM", "remaining binding": "100%"}
{"SMILES": "N#Cc1ccc(Nc2ccc3[nH]c(=O)[nH]c3c2)c(Cl)c1", "assay": "cell-free assay, competition with immobilised ligand", "conditions": "1 µM", "remaining binding": "100%"}
{"SMILES": "CN(c1nccc(-c2cnn3ncccc23)n1)C1CC1", "assay": "binding", "conditions": "1 µM", "remaining binding": "100%"}
{"SMILES": "Cc1noc([C@H]2C[C@@H](c3ccc(C(F)(F)F)cc3)CN(C(=O)N3CCS(=O)(=O)C3)C2)n1", "assay": "cell-free assay, competition with immobilised ligand", "conditions": "1 µM", "remaining binding": "87%"}
{"SMILES": "Nc1ncc2c(n1)-c1c([nH]c3ccc(C#CC4CC4)cc13)CCCC2", "assay": "binding, competition with immobilised ligand", "conditions": "1 µM", "remaining binding": "85%"}
{"SMILES": "C[C@@H](c1ccc(-n2cnc3c(N)ncnc32)cc1)N1CCc2nn(C)c(Cc3ccccc3)c2C1=O", "assay": "binding, competition with immobilised ligand", "conditions": "0.1 µM", "remaining binding": "89%"}
{"SMILES": "O=C(NCCCN1CCOCC1)c1ccc(Nc2ncc(Cl)c(-c3ccc(Cl)s3)n2)cc1", "assay": "binding, competition with immobilised ligand", "conditions": "1 µM", "remaining binding": "28%"}
{"SMILES": "FC(F)(F)c1ccc2c(c1)nc(-c1cccnc1)n2C1CC1", "assay": "cell-free assay, competition with immobilised ligand", "conditions": "1 µM", "remaining binding": "100%"}
{"SMILES": "O=C(c1ccc(Nc2ncc(Cl)c(-c3cc4ccccc4s3)n2)cc1)N1CCC(N2CCCC2)CC1", "assay": "binding, competition with immobilised ligand", "conditions": "1 µM", "remaining binding": "60%"}
{"SMILES": "N[C@H]1CCN(c2nccc(-c3cnn4ncccc34)n2)C1", "assay": "binding", "conditions": "1 µM", "remaining binding": "100%"}
